Measurements as given in ChEMBL document CHEMBL5303300, “EUbOPEN Chemogenomics Library - Multiplex” (2023).
Where “and” joins values, the source holds several entries; their conditions need not be identical. Identical values can stand only once.

Tested on: Fibroblast
Assay: Multiplex assay against human fibroblast
Assay type: toxicity, cell-based
Details: number of replicates 2
Outline: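 With compound added, live cells were imaged on a CQ1 microscope at 37°C and 5% CO2; staining with Hoechst33342, BioTracker Green Microtubule Cytoskeleton Dye, MitoTracker Red and Annexin V Alexa Fluor 680 had been done at seeding. The CellPathfinder machine-learning gating scheme split cells into Hoechst high-intensity objects or normal cells, normal cells into healthy, pyknosed or fragmented nuclei, and pyknosed cells into mitotic or apoptotic. The tubulin, mitochondrial-mass and membrane-permeability phenotypes are per cents of healthy-nucleus cells.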

[1] = 12 h, 1 µM, compound concentration 1 uM
[2] = 12 h, 10 µM, compound concentration 10 uM
[3] = 24 h, 1 µM, compound concentration 1 uM
[4] = 24 h, 10 µM, compound concentration 10 uM
[5] = 48 h, 1 µM, compound concentration 1 uM
[6] = 48 h, 10 µM, compound concentration 10 uM

With c1ccc2c(-c3coc4cc(-c5ccc(N6CCNCC6)cc5)cnc34)ccnc2c1 the “Population Apoptotic (%)” value [1] was 33% and 46%, the “Population Fragmented Nuclei (%)” value [1] was 18% and the “Population Healthy Nuclei (%)” value [1] was 69% and 66%. For the same molecule, the “Population Hoechst High Intensity Objects (%)” value [1] was 0%, the “Population Mitochondria Different-Phenotype (%)” value [1] was 0% and 2% and the “Population Mitotic Cells (%)” value [1] was 66% and 53%. The “Population Normal (%)” value [1] was 100%, the “Population Pyknosed Nuclei (%)” value [1] was 16% and 14% and the “Population Tubulin-Different-Phenotype (%)” value [1] was 10% and 15%. For the same molecule, the “Total Cell Count” value [1] was 182 and 274, the “Population Apoptotic (%)” value [2] was 68% and 73% and the “Population Fragmented Nuclei (%)” value [2] was 15% and 7%. The “Population Hoechst High Intensity Objects (%)” value [2] was 0%, the “Population Mitochondria Different-Phenotype (%)” value [2] was 8% and 0% and the “Population Mitotic Cells (%)” value [2] was 31% and 26%. For the same molecule, the “Population Normal (%)” value [2] was 100% and 98%, the “Population Pyknosed Nuclei (%)” value [2] was 52% and 91% and the “Population Tubulin-Different-Phenotype (%)” value [2] was 35% and 100%. The “Total Cell Count” value [2] was 223 and 162, the “Population Apoptotic (%)” value [3] was 44% and 60% and the “Population Healthy Nuclei (%)” value [3] was 73% and 71%. For the same molecule, the “Population Hoechst High Intensity Objects (%)” value [3] was 0%, the “Population Mitochondria Different-Phenotype (%)” value [3] was 0% and 2% and the “Population Mitotic Cells (%)” value [3] was 56% and 40%. The “Population Normal (%)” value [3] was 100%, the “Population Pyknosed Nuclei (%)” value [3] was 12% and 11% and the “Population Tubulin-Different-Phenotype (%)” value [3] was 15% and 9%. The “Total Cell Count” value [3] was 195 and 271, the “Population Apoptotic (%)” value [4] was 77% and 80% and the “Population Fragmented Nuclei (%)” value [4] was 9%. For the same molecule, the “Population Hoechst High Intensity Objects (%)” value [4] was 0%, the “Population Mitotic Cells (%)” value [4] was 22% and 19% and the “Population Normal (%)” value [4] was 98% and 100%. The “Population Pyknosed Nuclei (%)” value [4] was 83% and 66%, the “Population Tubulin-Different-Phenotype (%)” value [4] was 80% and 50% and the “Total Cell Count” value [4] was 163 and 202. For the same molecule, the “Population Apoptotic (%)” value [5] was 53% and 48%, the “Population Fragmented Nuclei (%)” value [5] was 16% and 27% and the “Population Healthy Nuclei (%)” value [5] was 76% and 63%. For the same molecule, the “Population Mitochondria Different-Phenotype (%)” value [5] was 0%, the “Population Mitotic Cells (%)” value [5] was 46% and 51% and the “Population Normal (%)” value [5] was 100% and 99%. The “Population Pyknosed Nuclei (%)” value [5] was 6% and 8%, the “Population Tubulin-Different-Phenotype (%)” value [5] was 10% and 11% and the “Total Cell Count” value [5] was 208 and 323. For the same molecule, the “Population Apoptotic (%)” value [6] was 84% and 91%, the “Population Fragmented Nuclei (%)” value [6] was 21% and the “Population Healthy Nuclei (%)” value [6] was 28% and 18%. The “Population Hoechst High Intensity Objects (%)” value [6] was 0%, the “Population Mitochondria Different-Phenotype (%)” value [6] was 2% and 7% and the “Population Mitotic Cells (%)” value [6] was 8%. The “Population Normal (%)” value [6] was 99%, the “Population Pyknosed Nuclei (%)” value [6] was 50% and 63% and the “Population Tubulin-Different-Phenotype (%)” value [6] was 44% and 38%. The “Total Cell Count” value [6] was 171 and 210.
With CN(C)CCCNc1ccnc(Nc2cccc(Cl)c2)n1 the “Population Apoptotic (%)” value [1] was 13% and 30%, the “Population Fragmented Nuclei (%)” value [1] was 9% and 15% and the “Population Healthy Nuclei (%)” value [1] was 76% and 67%. The “Population Hoechst High Intensity Objects (%)” value [1] was 0%, the “Population Membrane Permeable-Phenotype (%)” value [1] was 4% and the “Population Mitochondria Different-Phenotype (%)” value [1] was 1%. For the same molecule, the “Population Mitotic Cells (%)” value [1] was 86% and 70%, the “Population Normal (%)” value [1] was 99% and 100% and the “Population Pyknosed Nuclei (%)” value [1] was 14% and 16%. For the same molecule, the “Population Tubulin-Different-Phenotype (%)” value [1] was 14% and 10%, the “Total Cell Count” value [1] was 249 and 301 and the “Population Apoptotic (%)” value [2] was 36% and 44%. The “Population Fragmented Nuclei (%)” value [2] was 23% and 18%, the “Population Healthy Nuclei (%)” value [2] was 65% and 70% and the “Population Hoechst High Intensity Objects (%)” value [2] was 0%. For the same molecule, the “Population Membrane Permeable-Phenotype (%)” value [2] was 6% and 3%, the “Population Mitochondria Different-Phenotype (%)” value [2] was 2% and 1% and the “Population Mitotic Cells (%)” value [2] was 63% and 55%. The “Population Normal (%)” value [2] was 99%, the “Population Pyknosed Nuclei (%)” value [2] was 10% and 11% and the “Population Tubulin-Different-Phenotype (%)” value [2] was 32% and 19%. The “Total Cell Count” value [2] was 277 and 316, the “Population Apoptotic (%)” value [3] was 35% and 40% and the “Population Fragmented Nuclei (%)” value [3] was 13% and 19%. For the same molecule, the “Population Healthy Nuclei (%)” value [3] was 73% and 66%, the “Population Hoechst High Intensity Objects (%)” value [3] was 0% and the “Population Membrane Permeable-Phenotype (%)” value [3] was 4%. The “Population Mitochondria Different-Phenotype (%)” value [3] was 0% and 2%, the “Population Mitotic Cells (%)” value [3] was 64% and 59% and the “Population Normal (%)” value [3] was 100% and 99%. For the same molecule, the “Population Pyknosed Nuclei (%)” value [3] was 13% and 14%, the “Population Tubulin-Different-Phenotype (%)” value [3] was 14% and 13% and the “Total Cell Count” value [3] was 284 and 321. For the same molecule, the “Population Apoptotic (%)” value [4] was 30% and 31%, the “Population Fragmented Nuclei (%)” value [4] was 18% and 13% and the “Population Healthy Nuclei (%)” value [4] was 61% and 66%. The “Population Hoechst High Intensity Objects (%)” value [4] was 1% and 2%, the “Population Membrane Permeable-Phenotype (%)” value [4] was 4% and 3% and the “Population Mitochondria Different-Phenotype (%)” value [4] was 3% and 0%. The “Population Mitotic Cells (%)” value [4] was 69% and 68%, the “Population Normal (%)” value [4] was 98% and 97% and the “Population Pyknosed Nuclei (%)” value [4] was 20% and 19%. For the same molecule, the “Population Tubulin-Different-Phenotype (%)” value [4] was 32% and 17%, the “Total Cell Count” value [4] was 319 and 392 and the “Population Apoptotic (%)” value [5] was 56% and 66%. The “Population Fragmented Nuclei (%)” value [5] was 18% and 25%, the “Population Healthy Nuclei (%)” value [5] was 70% and 65% and the “Population Hoechst High Intensity Objects (%)” value [5] was 0%. The “Population Membrane Permeable-Phenotype (%)” value [5] was 3% and 1%, the “Population Mitochondria Different-Phenotype (%)” value [5] was 0% and the “Population Mitotic Cells (%)” value [5] was 43% and 33%. For the same molecule, the “Population Normal (%)” value [5] was 99%, the “Population Pyknosed Nuclei (%)” value [5] was 10% and 9% and the “Population Tubulin-Different-Phenotype (%)” value [5] was 12% and 5%. For the same molecule, the “Total Cell Count” value [5] was 314 and 360, the “Population Apoptotic (%)” value [6] was 22% and 29% and the “Population Fragmented Nuclei (%)” value [6] was 17% and 16%. For the same molecule, the “Population Healthy Nuclei (%)” value [6] was 66% and 70%, the “Population Hoechst High Intensity Objects (%)” value [6] was 6% and the “Population Membrane Permeable-Phenotype (%)” value [6] was 3% and 2%. The “Population Mitochondria Different-Phenotype (%)” value [6] was 2% and 0%, the “Population Mitotic Cells (%)” value [6] was 77% and 70% and the “Population Normal (%)” value [6] was 93%. For the same molecule, the “Population Pyknosed Nuclei (%)” value [6] was 16% and 13%, the “Population Tubulin-Different-Phenotype (%)” value [6] was 33% and 16% and the “Total Cell Count” value [6] was 391 and 463.
CC(C)NC(=O)[C@H]1CCC[C@H]1Nc1nc(Nc2ccc(C(=O)N(C)C3CCN(C)CC3)cc2)ncc1Cl was tested, and the “Population Apoptotic (%)” value [1] was 45% and 33%, the “Population Fragmented Nuclei (%)” value [1] was 7% and 8% and the “Population Healthy Nuclei (%)” value [1] was 62% and 61%. The “Population Hoechst High Intensity Objects (%)” value [1] was 0%, the “Population Membrane Permeable-Phenotype (%)” value [1] was 8% and the “Population Mitochondria Different-Phenotype (%)” value [1] was 0% and 2%. The “Population Mitotic Cells (%)” value [1] was 54% and 66%, the “Population Normal (%)” value [1] was 100% and the “Population Pyknosed Nuclei (%)” value [1] was 30% and 29%. For the same molecule, the “Population Tubulin-Different-Phenotype (%)” value [1] was 20% and 12%, the “Total Cell Count” value [1] was 109 and 134 and the “Population Apoptotic (%)” value [2] was 62% and 51%. For the same molecule, the “Population Fragmented Nuclei (%)” value [2] was 19% and 12%, the “Population Healthy Nuclei (%)” value [2] was 62% and 75% and the “Population Hoechst High Intensity Objects (%)” value [2] was 0%. The “Population Membrane Permeable-Phenotype (%)” value [2] was 0% and 4%, the “Population Mitochondria Different-Phenotype (%)” value [2] was 3% and 6% and the “Population Mitotic Cells (%)” value [2] was 37% and 48%. For the same molecule, the “Population Normal (%)” value [2] was 100%, the “Population Pyknosed Nuclei (%)” value [2] was 18% and 12% and the “Population Tubulin-Different-Phenotype (%)” value [2] was 51% and 44%. The “Total Cell Count” value [2] was 177 and 250, the “Population Apoptotic (%)” value [3] was 48% and 58% and the “Population Fragmented Nuclei (%)” value [3] was 8% and 10%. The “Population Healthy Nuclei (%)” value [3] was 60% and 59%, the “Population Hoechst High Intensity Objects (%)” value [3] was 0% and the “Population Membrane Permeable-Phenotype (%)” value [3] was 14% and 7%. The “Population Mitochondria Different-Phenotype (%)” value [3] was 0%, the “Population Mitotic Cells (%)” value [3] was 51% and 41% and the “Population Normal (%)” value [3] was 100%. For the same molecule, the “Population Pyknosed Nuclei (%)” value [3] was 30%, the “Population Tubulin-Different-Phenotype (%)” value [3] was 16% and 13% and the “Total Cell Count” value [3] was 127 and 136. The “Population Apoptotic (%)” value [4] was 65% and 66%, the “Population Fragmented Nuclei (%)” value [4] was 16% and 13% and the “Population Healthy Nuclei (%)” value [4] was 64% and 71%. For the same molecule, the “Population Hoechst High Intensity Objects (%)” value [4] was 0%, the “Population Membrane Permeable-Phenotype (%)” value [4] was 2% and 0% and the “Population Mitochondria Different-Phenotype (%)” value [4] was 9% and 6%. For the same molecule, the “Population Mitotic Cells (%)” value [4] was 34% and 33%, the “Population Normal (%)” value [4] was 100% and the “Population Pyknosed Nuclei (%)” value [4] was 18% and 15%. The “Population Tubulin-Different-Phenotype (%)” value [4] was 40% and 28%, the “Total Cell Count” value [4] was 171 and 258 and the “Population Apoptotic (%)” value [5] was 67% and 75%. The “Population Fragmented Nuclei (%)” value [5] was 14%, the “Population Healthy Nuclei (%)” value [5] was 62% and 59% and the “Population Hoechst High Intensity Objects (%)” value [5] was 0%. The “Population Membrane Permeable-Phenotype (%)” value [5] was 8% and 4%, the “Population Mitochondria Different-Phenotype (%)” value [5] was 0% and 1% and the “Population Mitotic Cells (%)” value [5] was 32% and 24%. For the same molecule, the “Population Normal (%)” value [5] was 100%, the “Population Pyknosed Nuclei (%)” value [5] was 22% and 26% and the “Population Tubulin-Different-Phenotype (%)” value [5] was 15% and 11%. The “Total Cell Count” value [5] was 127 and 141, the “Population Apoptotic (%)” value [6] was 78% and 82% and the “Population Fragmented Nuclei (%)” value [6] was 17% and 12%. The “Population Healthy Nuclei (%)” value [6] was 64% and 69%, the “Population Hoechst High Intensity Objects (%)” value [6] was 0% and the “Population Membrane Permeable-Phenotype (%)” value [6] was 4% and 5%. For the same molecule, the “Population Mitochondria Different-Phenotype (%)” value [6] was 6% and 2%, the “Population Mitotic Cells (%)” value [6] was 21% and 17% and the “Population Normal (%)” value [6] was 99% and 100%. For the same molecule, the “Population Pyknosed Nuclei (%)” value [6] was 17% and 18%, the “Population Tubulin-Different-Phenotype (%)” value [6] was 36% and 18% and the “Total Cell Count” value [6] was 160 and 243.
